Data taken from ChEMBL document CHEMBL1933008, “Novel 2-(2-(4-aryloxybenzylidene) hydrazinyl)benzothiazole derivatives as anti-tubercular agents” (2012).
Values after ≈ are worked out from the molar mass of the structure shown.

test system: Mycobacterium tuberculosis; assay: Antitubercular activity against Mycobacterium tuberculosis H37Rv after 7 days by Resazurin microtiter assay; assay type: functional; details: 168 h
Method in brief: (§1)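 M. tuberculosis H37Rv suspension seeded at 10^5 cells per well in Middlebrook 7H9 broth. Compounds serially diluted directly on the plate; control got equivalent DMSO. Incubated 37 °C for 7 days, then 0.02% fresh resazurin added and incubated a further 48 h. MIC read visually as the lowest concentration giving complete inhibition (no blue-to-pink change).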

Row | Structure (SMILES) | MIC
1 | Cc1ccc2nc(NN)sc2c1 | 222 µg/mL (≈ 1240 µM)
2 | NNc1nc2ccc(Cl)cc2s1 | 233 µg/mL (≈ 1170 µM)
3 | NNc1nc2ccccc2s1 | 288 µg/mL (≈ 1740 µM)
4 | O=Cc1ccc(Oc2ccccc2)cc1 | 133 µg/mL (≈ 670 µM)
5 | O=Cc1ccc(Oc2ccccc2Cl)cc1 | 123 µg/mL (≈ 531 µM)
6 | O=Cc1ccc(Oc2ccc(Cl)cc2)cc1 | 117 µg/mL (≈ 504 µM)
7 | C(=N/Nc1nc2ccccc2s1)/c1ccc(Oc2ccccc2)cc1 | 12.7 µg/mL (≈ 36.7 µM)
8 | Clc1ccccc1Oc1ccc(/C=N\Nc2nc3ccccc3s2)cc1 | 6 µg/mL (≈ 15.8 µM)
9 | Clc1ccc(Oc2ccc(/C=N\Nc3nc4ccccc4s3)cc2)cc1 | 2.94 µg/mL (≈ 7.74 µM)
10 | Clc1ccc(Oc2ccc(/C=N\Nc3nc4ccccc4s3)cc2)c(Cl)c1 | 2.63 µg/mL (≈ 6.35 µM)
11 | Cc1cc(Oc2ccc(/C=N\Nc3nc4ccccc4s3)cc2)ccc1Cl | 6.63 µg/mL (≈ 16.8 µM)
12 | Clc1ccc2nc(N/N=C\c3ccc(Oc4ccccc4)cc3)sc2c1 | 5.5 µg/mL (≈ 14.5 µM)
13 | Clc1ccc2nc(N/N=C\c3ccc(Oc4ccccc4Cl)cc3)sc2c1 | 2 µg/mL (≈ 4.83 µM)
14 | Clc1ccc(Oc2ccc(/C=N\Nc3nc4ccc(Cl)cc4s3)cc2)cc1 | 2.25 µg/mL (≈ 5.43 µM)
15 | Clc1ccc(Oc2ccc(/C=N/Nc3nc4ccc(Cl)cc4s3)cc2)c(Cl)c1 | 1.5 µg/mL (≈ 3.34 µM)
16 | Cc1cc(Oc2ccc(/C=N\Nc3nc4ccc(Cl)cc4s3)cc2)ccc1Cl | 4.5 µg/mL (≈ 10.5 µM)

Row | Structure (SMILES) | MIC
17 | Cc1ccc2nc(N/N=C\c3ccc(Oc4ccccc4)cc3)sc2c1 | 9.13 µg/mL (≈ 25.4 µM)
18 | Cc1ccc2nc(N/N=C\c3ccc(Oc4ccccc4Cl)cc3)sc2c1 | 4.75 µg/mL (≈ 12.1 µM)
19 | Cc1ccc2nc(N/N=C\c3ccc(Oc4ccc(Cl)cc4)cc3)sc2c1 | 15 µg/mL (≈ 38.1 µM)
20 | Cc1ccc2nc(N/N=C\c3ccc(Oc4ccc(Cl)cc4Cl)cc3)sc2c1 | 12.6 µg/mL (≈ 29.3 µM)
21 | Cc1ccc2nc(N/N=C\c3ccc(Oc4ccc(Cl)c(C)c4)cc3)sc2c1 | 15 µg/mL (≈ 36.8 µM)
22 | COc1ccc2nc(N/N=C\c3ccc(Oc4ccccc4)cc3)sc2c1 | 16.5 µg/mL (≈ 43.9 µM)
23 | COc1ccc2nc(N/N=C\c3ccc(Oc4ccccc4Cl)cc3)sc2c1 | 19.5 µg/mL (≈ 47.6 µM)
24 | COc1ccc2nc(N/N=C\c3ccc(Oc4ccc(Cl)cc4)cc3)sc2c1 | 8 µg/mL (≈ 19.5 µM)
25 | COc1ccc2nc(N/N=C\c3ccc(Oc4ccc(Cl)cc4Cl)cc3)sc2c1 | 27.5 µg/mL (≈ 61.9 µM)
26 | COc1ccc2nc(N/N=C\c3ccc(Oc4ccc(Cl)c(C)c4)cc3)sc2c1 | 27 µg/mL (≈ 63.7 µM)
27 | O=[N+]([O-])c1ccc2nc(N/N=C\c3ccc(Oc4ccccc4)cc3)sc2c1 | 29 µg/mL (≈ 74.3 µM)
28 | O=[N+]([O-])c1ccc2nc(N/N=C\c3ccc(Oc4ccccc4Cl)cc3)sc2c1 | 29.5 µg/mL (≈ 69.4 µM)
29 | O=[N+]([O-])c1ccc2nc(N/N=C\c3ccc(Oc4ccc(Cl)cc4)cc3)sc2c1 | 26.5 µg/mL (≈ 62.4 µM)
30 | O=[N+]([O-])c1ccc2nc(N/N=C\c3ccc(Oc4ccc(Cl)cc4Cl)cc3)sc2c1 | 23.5 µg/mL (≈ 51.2 µM)
31 | Cc1cc(Oc2ccc(/C=N\Nc3nc4ccc([N+](=O)[O-])cc4s3)cc2)ccc1Cl | 21.5 µg/mL (≈ 49 µM)
32 | NNC(=O)c1ccncc1 [ISONIAZID] | 0.4 µg/mL (≈ 2.92 µM)

test system: Mycobacterium tuberculosis; assay: Antitubercular activity against Mycobacterium tuberculosis; assay type: functional; details: not given; method in brief: as §1

Row | Structure (SMILES) | MIC
33 | Oc1cc(Cl)ccc1Oc1ccc(Cl)cc1Cl [TRICLOSAN] | 5 µg/mL (≈ 17.3 µM)
